Measurements taken from article PMC2532710 (Nucleic Acids Research, 2008).

Key:
[1] = system: Lagging strand fork; assay: 2-AP titration Kd, lagging strand fork; format: binding; conditions: Kd ratio, n = 1
In short: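 Each substrate carried 2-AP at strand 4, position 2 and was used at 0.1 μM in 20 mM Tris-HCl pH 7.8, 25 mM NaCl, 1 mM EDTA, 1.6% DMSO at 24°C. Peptide dimer added in 2-fold steps from 0.003125 μM, 3 min each. Excitation 315 nm, emission 330–430 nm. Adenine background subtracted, 365–375 nm averaged. Fc fitted by least squares to pooled 2–3 dilution series. Value given as Kd relative to HJ Kd.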

[2] = system: fork substrate with only the lagging strand; assay: 2-AP fluorescence quenching, lagging strand fork; format: binding
In short: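 Substrates were annealed from oligos (boiled 5 min, slow-cooled), gel-purified on native 12% PAGE and quantified spectrophotometrically. After ≥10 min equilibration, emission was read at 330–430 nm (excitation 315 nm). Adenine-substituted spectra were subtracted, and fold decrease at 370 nm was taken versus no peptide.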

Substance: (WRWYCR)2 (disulfide)
- Fold reduced versus HJ [1]: 5.5
- fold decrease in 2-AP fluorescence at 370 nm ([2]; Lag-1AP1 (central base), 0.05 μM dimer, 0.25:1): 1.0 fold
- fold decrease in 2-AP fluorescence at 370 nm ([2]; Lag-1AP1 (central base), 0.2 μM dimer, 1:1): 1.0 fold
- fold decrease in 2-AP fluorescence at 370 nm ([2]; Lag-1AP1 (central base), 0.8 μM dimer, 4:1): 1.3 fold
- fold decrease in 2-AP fluorescence at 370 nm ([2]; Lag-1AP1 (central base), 1.6 μM dimer, 8:1): 2.0 fold
- 2-AP quenching ([2]; Lag-1AP1, 4- and 8-fold molar excess): quenched
- 2-AP quenching ([2]; Lag-3AP2): only very weak quenching
- fold decrease in 2-AP fluorescence at 370 nm ([2]; Lag-3AP2, 0.05 μM dimer, 0.25:1): 1.0 fold
- fold decrease in 2-AP fluorescence at 370 nm ([2]; Lag-3AP2, 0.2 μM dimer, 1:1): 1.0 fold
- fold decrease in 2-AP fluorescence at 370 nm ([2]; Lag-4AP1 (central base), 0.05 μM dimer, 0.25:1): 1.0 fold
- fold decrease in 2-AP fluorescence at 370 nm ([2]; Lag-4AP1 (central base), 0.8 μM dimer, 4:1): 1.3 fold
- fold decrease in 2-AP fluorescence at 370 nm ([2]; Lag-4AP1 (central base), 1.6 μM dimer, 8:1): 1.9 fold
- 2-AP quenching ([2]; Lag-4AP1 and Lag-4AP2): quenched strongly
- fold decrease in 2-AP fluorescence at 370 nm ([2]; Lag-4AP2 (central base), 0.05 μM dimer, 0.25:1): 1.0 fold
- fold decrease in 2-AP fluorescence at 370 nm ([2]; Lag-4AP2 (central base), 0.8 μM dimer, 4:1): 1.3 fold
- fold decrease in 2-AP fluorescence at 370 nm ([2]; Lag-4AP2 (central base), 1.6 μM dimer, 8:1): 1.6 fold
- fold decrease in 2-AP fluorescence at 370 nm ([2]; Lag-4AP3, 0.05 μM dimer, 0.25:1): 1.0 fold
- fold decrease in 2-AP fluorescence at 370 nm ([2]; Lag-4AP3, 0.2 μM dimer, 1:1): 1.0 fold
- fold decrease in 2-AP fluorescence at 370 nm ([2]; Lag-4AP3, 0.8 μM dimer, 4:1): 1.2 fold
- fold decrease in 2-AP fluorescence at 370 nm ([2]; Lag-4AP3, 1.6 μM dimer, 8:1): 1.3 fold
- 2-AP quenching ([2]; Lag-4AP3 and Lag-4AP4): quenched relatively weakly
- fold decrease in 2-AP fluorescence at 370 nm ([2]; Lag-4AP4, 0.05 μM dimer, 0.25:1): 1.0 fold
- fold decrease in 2-AP fluorescence at 370 nm ([2]; Lag-4AP4, 0.2 μM dimer, 1:1): 1.0 fold
- fold decrease in 2-AP fluorescence at 370 nm ([2]; Lag-4AP4, 1.6 μM dimer, 8:1): 1.0 fold
